Screening results (PubChem)
Yeast eIF2B: GCN4-lacZ reporter reduction in eIF2B-epsilon mutant yeast, primary screen, S. cerevisiae, eIF2B-epsilon R284H, Beta-Glo luminescence | 27,000 tested, 0.91% active | inhibition, % at 25 µM (by protocol);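 active means mutant luminescence inhibited past about 50% while wild type luminescence and mutant growth stay under set limits, limit read from the data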
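Material: yeast eIF2B-epsilon R284H mutant carrying GCN4–beta-galactosidase fusion. Medium: YPD yeast growth medium. Incubation: 16 h growth with compound at 30 °C, 90 min Beta-Glo step. Signal: Beta-Glo luminescence plus absorbance at 595 nm. Evaluation: % inhibition of reporter signal and growth versus controls. Doses: 25 µM single dose.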
Yeast growth tox: yeast growth toxicity, wild-type and mutant, primary screen, cytotoxicity control for eIF2B function restoration project, wild-type and eIF2Bepsilon R284H mutant, A595. S. cerevisiae wild-type growth, A595 turbidity, 16 h. growth inhibition, % at 25 µM (by protocol). 30,000 tested, 0.3% active. AID 685, 2007;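 active means mutant and wild-type yeast strains alike exhibit over 30% growth inhibition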;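 further: 0% = untreated cell controls and 100% = YPD media blanks without cells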
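System: S. cerevisiae wild-type or eIF2Bepsilon-R284H mutant strain; times: 16 h growth with compound, 30 °C; signal: absorbance at 595 nm (turbidity); measure: growth inhibition (%) versus cell controls and blanks; compound: 25 µM single dose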
* hit, by the source's call; · = not tested or not shown. Only some compounds are listed: those with a hit (about 1% of all), similar ones and a draw of the others.

SMILES | Yeast eIF2B | Yeast growth tox
O=S(=O)(NCCc1ccccc1F)c1cccc(S(=O)(=O)N2CCOCC2)c1 | -24 | -6
CCN(CC)C(=O)CSc1nnc(CNc2ccc(F)cc2)o1 | -1 | 20
C/C(=C\C(=O)c1ccccc1)Nc1ccc(O)cc1 | 20 | 15
CCCOc1ccc(N2C(=O)CC(NCc3ccncc3)C2=O)cc1 (stereo not drawn) | 0 | -3
Cc1ccccc1-n1nc2c(c1NC(=O)c1c(-c3ccccc3Cl)noc1C)CSC2 | 17 | 11
CCCOC(=O)c1ccc(Oc2cn[nH]c2-c2ccc(OC)cc2O)cc1 | 29 | 60*
CCN(CC)S(=O)(=O)c1ccc(S(=O)(=O)N(CC(=O)Nc2ccccc2)Cc2ccco2)cc1 | 34 | -15
COc1ccc(N2C(=O)CC(Sc3nc(C)cc(C)c3C#N)C2=O)cc1 (stereo not drawn) | -17 | ·
COC(=O)c1cn(CCOc2ccccc2)c2ccccc12 | 61* | 11
CCOC(=O)C(C(=O)OCC)C(C(=O)OCC)N1CCOCC1 (stereo not drawn) | 5 | 33*
CN1CCc2nc(SCC(=O)Nc3ccc(Cl)cc3)c(C#N)cc2C1 | 62* | -14
O=C1CC(O)(C(F)F)Oc2ccc3ccccc3c21 (stereo not drawn) | 53* | 16
CCn1ccnc1C(O)c1ccccc1OC (stereo not drawn) | -2 | ·
CCOC(=O)c1c(NC(=O)CSc2nc3c(c(=O)n(C)c(=O)n3C)n2CC)sc(C)c1C | 7 | -41
O=C(O)C1C2C=CC(C2)C1C(=O)NC(c1ccccc1)c1ccccc1 (stereo not drawn) | · | 8
O=C(c1cc2ccccc2oc1=O)N(Cc1ccc2c(c1)OCO2)Cc1ccco1 | 7 | -5
O=C(c1cccs1)N1CCCC1 | 5 | 0
Cc1ccc(C(=O)Nc2nnc(C3CCCCC3)s2)o1 | · | 10
Cc1ccc(NC(=O)CSC2=C(C#N)C(c3ccco3)C3=C(CCCC3=O)N2)cc1 (stereo not drawn) | -7 | 6
COCC(=O)Nc1ccccc1NC(C)=O | 24 | 4
CCOC(=O)Cc1csc(NC(=O)CCc2ccc(S(=O)(=O)N3CCOCC3)cc2)n1 | 57* | 4
CCCCCCCCCCn1c2c(c(=N)c3c1CCC3)CCC2 | · | 79*
COc1ccc(CNc2cc(C)nc3ncnn23)c(OC)c1 | 17 | 8
COCCn1nnnc1CN1CCC(C)CC1 | 31 | 7
COc1ccc(N(CC(=O)NC2CCCCCC2)S(=O)(=O)c2c(C)nn(C)c2C)cc1 | 14 | -30
SMILES | Yeast eIF2B | Yeast growth tox
CC(C)OC(=O)CCc1nc2ccccc2[nH]c1=O | 61* | 2
CC(C)(C)C(=O)C(Cc1ccccc1)n1cncn1 (stereo not drawn) | 26 | 62*
COc1ccc(S(=O)(=O)Nc2ccc(C)cc2)cc1OC | 27 | -9
CCOc1ccc(-n2c(SCC(=O)Nc3ccccc3C)n[nH]c2=O)cc1 | · | 14
CCOC(=O)c1cc(S(=O)(=O)N2CCN(C(=O)OCC)CC2)cn1C | 67* | -1
O=C(Nc1cccc(C(F)(F)F)c1)C12CC3CC(CC(C3)C1)C2 | 34 | ·
O=C(CC1Nc2ccccc2NC1=O)NC1CCCCC1 (stereo not drawn) | 58* | -16
COc1cc(OC)c(-c2nn3c(-c4ccncc4)nnc3s2)cc1OC | -1 | -27
O=C(Oc1cccc(NC(=O)c2ccco2)c1)c1cccc(S(=O)(=O)N2CCCCC2)c1 | 15 | 10
COc1ccc(S(=O)(=O)NCCC(C)C)cc1C | -15 | 20
COC(=O)c1ccc(OCC(=O)c2ccccc2)cc1 | 23 | 5
Nn1c(CSc2nc3ccccc3o2)nnc1CSc1nc2ccccc2o1 | 61* | -20
Oc1ccc(Br)cc1-c1cc(-c2ccc(Cl)cc2)n[nH]1 | · | -15
COc1ccc(Cl)cc1NC(=O)C(=O)NC1CCCCCC1 | 19 | 12
CCCn1c(N)c(C(=O)CSc2nnnn2-c2ccc(O)cc2)c(=O)n(C)c1=O | 17 | -3
Cc1cc(C)c(NC(=O)CSc2nnc(Cc3cccn3C)n2-c2ccc(F)cc2)c(C)c1 | 60* | 3
Cc1ccc(N(C(=O)C2CCC(=O)N2)C2(C(=O)NC3CCCC3)CCCCC2)cc1 (stereo not drawn) | · | 11
CC12CN(S(=O)(=O)c3ccccc3)CC(C)(CN(S(=O)(=O)c3ccccc3)C1)C2 | 16 | 16
N#Cc1cc2c(nc1SCC(=O)Nc1sc3c(c1C#N)CCC3)CCCCCC2 | · | 18
O=C(NC1CCCCC1)c1cccc(COCC(F)(F)F)c1 | · | 8
Oc1ccc(Br)cc1-c1cc(-c2ccccc2)n[nH]1 | 28 | 80*
